Assay results as given in ChEMBL document CHEMBL4257464, “Development of NMR and thermal shift assays for the evaluation of Mycobacterium tuberculosis isocitrate lyase inhibitors” (Medchemcomm, 2017).
pIC50: −log10 of the molar value. Activity calls are given as the source filed them. The calls are words filed in the database; no cut-off is given here. Where a SMILES comes first, the peptide text is derived from it. The star is where a group is joined. Cbz = O=C(OCc1ccccc1)*

Columns and labels:
[1] = target: T1, Isocitrate lyase 1 (Mycobacterium tuberculosis (strain CDC 1551 / Oshkosh)) (UniProt P9WKK6); test: Binding affinity to Mycobacterium tuberculosis ICL1 expressed in Escherichia coli BL21(DE3) assessed as increase in melting temperature at 1 mM in presence of MgCl2 by SYPRO orange dye based fluorescence assay
T1 sequence (whole entry): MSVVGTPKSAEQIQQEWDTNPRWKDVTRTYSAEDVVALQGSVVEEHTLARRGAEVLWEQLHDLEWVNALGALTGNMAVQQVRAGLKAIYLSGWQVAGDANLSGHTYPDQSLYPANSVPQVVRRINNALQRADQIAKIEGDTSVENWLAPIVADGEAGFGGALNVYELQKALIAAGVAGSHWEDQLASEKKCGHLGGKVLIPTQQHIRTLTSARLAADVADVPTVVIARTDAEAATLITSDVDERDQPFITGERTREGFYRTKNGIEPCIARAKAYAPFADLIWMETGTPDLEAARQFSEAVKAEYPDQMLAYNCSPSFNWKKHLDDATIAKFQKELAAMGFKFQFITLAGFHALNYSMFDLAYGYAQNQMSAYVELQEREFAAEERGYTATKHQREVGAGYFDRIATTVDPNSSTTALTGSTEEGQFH

[2] = target: T1, Isocitrate lyase 1 (Mycobacterium tuberculosis (strain CDC 1551 / Oshkosh)); test: Inhibition of Mycobacterium tuberculosis ICL1 expressed in Escherichia coli BL21(DE3) at 100 uM using DL-isocitrate as substrate incubated for 25 mins in presence of MgCl2 by 1H NMR method
In short: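 Direct 1H NMR time course at 500 MHz, 300 K, with excitation-sculpting water suppression. Sample: 190 nM ICL1, 1 mM DL-isocitrate, 5 mM MgCl2, 100 μM inhibitor, 50 mM Tris-D11 pH 7.5 in 90% H2O/10% D2O. Substrate consumption and product formation are tracked directly. Initial rates come from linear fits up to 20% turnover. Run in triplicate.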

Isocitrate lyase 1 [3] = target: T2, Isocitrate lyase 1 (Mycobacterium tuberculosis (strain CDC 1551 / Oshkosh), UniProt P9WKK6); test: Inhibition of Mycobacterium tuberculosis ICL1 expressed in Escherichia coli BL21(DE3) using DL-isocitrate as substrate incubated for 25 mins in presence of MgCl2 by 1H NMR method
T2 sequence (P9WKK6 whole entry): T1 sequence (whole entry)
In short: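 1H NMR assay at 500 MHz, 300 K, water-suppressed spectra recorded over time. Sample: 190 nM ICL1, 1 mM DL-isocitrate, 5 mM MgCl2, varying inhibitor concentrations, 50 mM Tris/Tris-D11 pH 7.5 in 90% H2O/10% D2O. Initial rates from linear fits up to 20% turnover; IC50 from a 3-parameter sigmoid fit. Triplicate measurements, errors given as SD.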

[4] = target: T1, Isocitrate lyase 1 (Mycobacterium tuberculosis (strain CDC 1551 / Oshkosh)); test: Binding affinity to Mycobacterium tuberculosis ICL1 expressed in Escherichia coli BL21(DE3) assessed as melting temperature at 1 mM in presence of MgCl2 by SYPRO orange dye based fluorescence assay (reference value: 43 degC)
Isocitrate lyase 1 [5] = target: T2, Isocitrate lyase 1; test: Inhibition of Mycobacterium tuberculosis ICL1

SMILES	ΔTm [1]	inhibition [2]	further results
O=C(COc1ccccc1Br)c1ccc(O)cc1O	> 0.5 °C		
Nc1ccc(C(=O)CC(=O)Nc2cc(C(=O)O)cc(C(=O)O)c2)cc1	> 0.5 °C		
COc1cc(OC)c(C(=O)COC(=O)c2oc3ccccc3c2C)c(OC)c1		inactive	
COc1ccc(O)c(C(=O)CC(=O)c2ccccc2)c1	> 0.5 °C		
O=C(O)CC[N+](=O)[O-]		Active	pIC50 (Isocitrate lyase 1 [3]): 4.83; Tm [4]: 40.9 °C
CCOC(=O)c1ccc(CC(=O)c2oc3cc(O)ccc3c2C)o1	> 0.5 °C	Active	pIC50 (Isocitrate lyase 1 [3]): < 4.00
CCCCCCc1cc(C(=O)Cc2cc3ccccc3o2)c(O)cc1O		inactive	
CCCc1cc(C(=O)Cc2cc3ccccc3o2)c(O)cc1O	> 0.5 °C		
CCOC(=O)c1oc2ccc(CC(=O)c3c(C)cc(O)cc3O)cc2c1C		inactive	
O=C(O)COc1ccc(C(=O)Cc2ccc3c(c2)OCCCO3)c(O)c1	> 0.5 °C		
O=C(Cc1ccc2cccnc2c1)c1ccc(O)cc1O	> 0.5 °C		
CCCCc1cc(C(=O)Cc2cc3ccccc3o2)c(O)cc1O		inactive	
Nc1ccc([C@H](O)[C@@H](N)CO)cc1	> 0.5 °C		
NC(Cc1c[nH]c2ccccc12)C(=O)NCc1ccco1 (stereo not given)	> 0.5 °C		
CC(Oc1ccc2c3c(c(=O)oc2c1)CCC3)C(=O)NCC1CCC(C(=O)O)CC1 (stereo not given)	> 0.5 °C		
Cc1ccc(C(=O)CC(=O)c2ccco2)c(O)c1	> 0.5 °C		

SMILES	ΔTm [1]	inhibition [2]	further results
C=C(CC(=O)O)C(=O)O [ITACONATE]		Active	pIC50 (Isocitrate lyase 1 [3]): 4.53; Tm [4]: 53.3 °C
CCOC(=O)c1cc2cc(CC(=O)c3ccc(OC)cc3O)ccc2o1		inactive	
COc1ccc(C(=O)COC(=O)c2oc3ccc(OC)cc3c2C)c(OC)c1		inactive	
COc1ccc(CC(=O)Nc2ccc(O)cc2C(=O)O)cc1	> 0.5 °C		
CC(C)[C@H](NC(=O)COc1ccc(C(=O)COc2ccccc2)c(O)c1)C(=O)O	> 0.5 °C		
O=C(O)C1=CC=C(COc2ccc3ccc(=O)oc3c2)C1	> 0.5 °C		
COC(=O)/C=C/C(=O)c1ccc(OC)cc1		inactive	pIC50 (Isocitrate lyase 1 [3]): 3.60; pIC50 (Isocitrate lyase 1 [5]): 4.51; Tm [4]: 37.6 °C
O=C(O)C(=O)CBr [BROMOPYRUVATE]		Active	pIC50 (Isocitrate lyase 1 [3]): 4.76; Tm [4]: 52.5 °C
O=C(O)CNC(=O)c1ccc(NC(=O)/C(=C/c2ccccc2)NC(=O)c2ccccc2)cc1	> 0.5 °C		
COc1ccc2oc(C(=O)OCC(=O)c3ccc(C)s3)c(C)c2c1		inactive	
CCc1cc(C(=O)Cc2cc3ccccc3o2)c(O)cc1OC		inactive	
CC(C)C(NC(=O)OCc1ccccc1)C(=O)NCC(=O)NC(Cc1c[nH]c2ccccc12)C(=O)O (stereo not drawn) (Cbz-Val-Gly-Trp-OH; configuration not given here)	> 0.5 °C		
CCOC(=O)c1cc2cc(CC(=O)c3ccc(O)cc3O)ccc2o1	> 0.5 °C	Active	pIC50 (Isocitrate lyase 1 [3]): < 4.00
COc1ccc(OCC(=O)c2c(O)cc(O)cc2O)cc1	> 0.5 °C		
NC(CC(=O)O)c1cccnc1 (stereo not given)	> 0.5 °C		
CCCc1cc(C(=O)Cc2cc3ccccc3o2)c(O)cc1OC		inactive	
